Experimental data pooled from the literature.
Compare with care: the assays were run in different laboratories.
HTR2B: 5-hydroxytryptamine receptor 2B (HTR2B, Homo sapiens, UniProt P41595)
HTR2C: 5-hydroxytryptamine receptor 2C (HTR2C, Homo sapiens, UniProt P28335)

SMILES | target | assay | setting | measurement | result
COc1cc2c(cc1OC)-c1c(OC)c(OC)cc3c1[C@H](C2)N(C)CC3 | HTR2B | ligand displacement, radioligand | 10 µM | inhibition | 92%
[2H]c1c([2H])c([C@]2([2H])CCCN2C(=O)C(C)(C)Oc2ccc3cn[nH]c3c2)c([2H])c([2H])c1C([2H])([2H])[2H] | BMP-2-inducible protein kinase (BMP2K, Homo sapiens, UniProt Q9NSY1) | binding, competition with immobilised ligand | 1 µM | remaining binding | 77%
c1cncc([C@@H]2CCCN2)c1 | HTR2C | ligand displacement | 50 µM | inhibition | -12.7%
COc1cc(C(F)(F)F)c(OC)cc1C1CCCNC1 (stereo not drawn) | HTR2C | G protein activation, agonist, BRET | – | Emax | 85%
CCOC(=O)Cc1c2c3c(cc(OC)c(OC)c3c3cc(OC)c(OC)cc13)CCN2C | HTR2B | ligand displacement, radioligand | 10 µM | inhibition | 43%
Nc1ncnc2c1ncn2[C@@H]1O[C@H](C[C@@H](N)CC[C@H](N)C(=O)O)[C@@H](O)[C@H]1O | mRNA cap guanine-N(7) methyltransferase (RNMT, Homo sapiens, UniProt O43148) | enzyme activity, inhibitor | 50 µM | inhibition | 85.3%
CC(C)CC(=O)OC[C@H]1O[C@@](C#N)(c2ccc3c(N)ncnn23)[C@H](O)[C@@H]1O | HTR2C | cell-free assay | 20 µM | inhibition | 10%
COc1cc2c3c(c1OC)-c1c(cccc1OC)CC3N(C)CC2 (racemic) | HTR2B | ligand displacement, radioligand | 10 µM | inhibition | 86%
CN1CCC[C@H]1c1cccnc1 | Neuronal acetylcholine receptor; alpha3/beta4 (Rattus norvegicus, UniProt P04757+P12392) | ligand displacement, radioligand | 50 µM | inhibition | 65.5%
